Converted amounts (≈) assume the structure as drawn.
System: Plasmodium falciparum
Test: Antimalarial activity against Plasmodium falciparum NF54 after 36-40 hrs
Format: functional
In short: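 P. falciparum NF-54 kept in RPMI-1640 with 25 mM Hepes, 1% D-glucose, 0.23% sodium bicarbonate, 10% heat-inactivated human serum; D-sorbitol (5%) synchronized to ring stage. ~1% ring parasitaemia, 3% haematocrit; compound […] µg/mL, duplicate wells, 37 °C candle jar, 36–40 h. Giemsa smears scored microscopically; MIC = concentration blocking full maturation to schizonts. Pyrimethamine reference.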

SMILES	MIC
O=S(=O)(c1ccccc1)N1CCN(c2ccccn2)CC1	10 µg/mL (≈ 33 µM)
O=[N+]([O-])c1ccc(S(=O)(=O)N2CCN(c3ccccn3)CC2)cc1	10 µg/mL (≈ 28.7 µM)
O=[N+]([O-])c1ccc(S(=O)(=O)NCCCN2CCOCC2)cc1	10 µg/mL (≈ 30.4 µM)
O=S(=O)(NCCCN1CCOCC1)c1ccccc1	10 µg/mL (≈ 35.2 µM)
CN(CC(O)CNCc1ccccc1)S(=O)(=O)c1cccc2cnccc12 (centres undefined)	10 µg/mL (≈ 25.9 µM)
Cc1ccc(S(=O)(=O)N2CCN(Cc3ccccc3)CC2)cc1	10 µg/mL (≈ 30.3 µM)
O=S(=O)(c1ccccc1)N1CCN(CCO)CC1	10 µg/mL (≈ 37 µM)
CN(CC(O)CNCCc1c[nH]c2ccccc12)S(=O)(=O)c1cccc2cnccc12 (centres undefined)	10 µg/mL (≈ 22.8 µM)
CN(CC(O)CNCc1ccc(Cl)cc1Cl)S(=O)(=O)c1cccc2cnccc12 (centres undefined)	2 µg/mL (≈ 4.4 µM)
O=S(=O)(c1cccc2cnccc12)N1CCN(CCO)CC1	50 µg/mL (≈ 156 µM)
CN1CCN(S(=O)(=O)c2ccc([N+](=O)[O-])cc2)CC1	10 µg/mL (≈ 35 µM)
COc1ccc(CCNCC(O)CN(C)S(=O)(=O)c2cccc3cnccc23)cc1OC (centres undefined)	10 µg/mL (≈ 21.8 µM)
CN(CC(O)CNCc1ccccc1Cl)S(=O)(=O)c1cccc2cnccc12 (centres undefined)	10 µg/mL (≈ 23.8 µM)
CN(CC(O)CNCCCn1ccnc1)S(=O)(=O)c1cccc2cnccc12 (centres undefined)	50 µg/mL (≈ 124 µM)
CN(CC(O)CNCc1ccc(Cl)cc1)S(=O)(=O)c1cccc2cnccc12 (centres undefined)	10 µg/mL (≈ 23.8 µM)
O=[N+]([O-])c1ccc(S(=O)(=O)N2CCN(c3cccc(Cl)c3)CC2)cc1	10 µg/mL (≈ 26.2 µM)
CN1CCN(S(=O)(=O)c2ccccc2)CC1	10 µg/mL (≈ 41.6 µM)
Cc1ccc(S(=O)(=O)NCCCN2CCOCC2)cc1	10 µg/mL (≈ 33.5 µM)
CN(CC(O)CNCCc1ccc(O)cc1)S(=O)(=O)c1cccc2cnccc12 (centres undefined)	50 µg/mL (≈ 120 µM)
Cc1ccc(S(=O)(=O)N2CCN(C)CC2)cc1	10 µg/mL (≈ 39.3 µM)
CN(CC(O)CNCc1ccc(Cl)c(Cl)c1)S(=O)(=O)c1cccc2cnccc12 (centres undefined)	2 µg/mL (≈ 4.4 µM)
COc1ccc(CCNS(=O)(=O)c2ccc([N+](=O)[O-])cc2)cc1OC	10 µg/mL (≈ 27.3 µM)
COc1ccc(CCNCC(O)CN(C)S(=O)(=O)c2cccc3cnccc23)cc1 (centres undefined)	10 µg/mL (≈ 23.3 µM)

The remaining lines, values ahead:

MIC	SMILES
10 µg/mL (≈ 27.7 µM)	O=[N+]([O-])c1ccc(S(=O)(=O)N2CCN(Cc3ccccc3)CC2)cc1
10 µg/mL (≈ 35.2 µM)	Cc1ccc(S(=O)(=O)N2CCN(CCO)CC2)cc1
10 µg/mL (≈ 29.8 µM)	COc1ccc(CCNS(=O)(=O)c2ccc(C)cc2)cc1OC
10 µg/mL (≈ 26.6 µM)	CN(CC(O)CNCc1ccco1)S(=O)(=O)c1cccc2cnccc12 (centres undefined)
10 µg/mL (≈ 28.5 µM)	Cc1ccc(S(=O)(=O)N2CCN(c3ccc(Cl)cc3)CC2)cc1
10 µg/mL (≈ 31.1 µM)	COc1ccc(CCNS(=O)(=O)c2ccccc2)cc1OC
10 µg/mL (≈ 35.8 µM)	Cc1ccc(S(=O)(=O)NCCCn2ccnc2)cc1
10 µg/mL (≈ 31.7 µM)	O=[N+]([O-])c1ccc(S(=O)(=O)N2CCN(CCO)CC2)cc1
10 µg/mL (≈ 31.2 µM)	NCCN1CCN(S(=O)(=O)c2cccc3cnccc23)CC1
10 µg/mL (≈ 29.7 µM)	O=S(=O)(c1ccccc1)N1CCN(c2ccc(Cl)cc2)CC1
10 µg/mL (≈ 40.2 µM)	CCc1nc(N)nc(N)c1-c1ccc(Cl)cc1 [PYRIMETHAMINE]
